Assay type in all cases: functional
One assay relates to Fonsecaea compacta. Kind of assay: Antifungal activity against Fonsecaea compacta. An outline of the steps: (§1)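 NCCLS broth serial dilution in RPMI 1640 buffered with 0.165 M MOPS. Compounds were dissolved in DMSO and serially diluted in medium. Strains came from ATCC or clinical isolates. The growth MIC for filamentous fungi was read at 7 d, taken as the lowest concentration giving ≥80% turbidity inhibition versus the growth control.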

Assay [1] deals with Candida albicans. As to the kind of experiment: Antifungal activity against Candida albicans after 24 hrs. An outline of the steps: (§2)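 Candida yeasts were tested by NCCLS microdilution in RPMI 1640 buffered with 0.165 M MOPS and incubated at 35 °C. Compounds were dissolved in DMSO and serially diluted in medium. Isolates came from ATCC or the clinic. The MIC was read at 24 h as the lowest concentration achieving ≥80% growth inhibition versus the control.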

The next assay relates to Candida parapsilosis. Kind of assay: Antifungal activity against Candida parapsilosis after 24 hrs. The conditions noted are these: Lodderomyces parapsilosis. An outline of the steps:
as §2

In another assay the test system is Microsporum. As to the kind of experiment: Antifungal activity against Microsporum gypseum. An outline of the steps:
(§3)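 Dermatophytes were tested by NCCLS serial dilution in RPMI 1640 with 0.165 M MOPS and incubated at 28 °C. Compounds were dissolved in DMSO and diluted in medium. Strains came from ATCC or clinical isolates. The MIC was read at 7 d as the lowest concentration reducing turbidity by ≥80% relative to the drug-free control.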

The next assay deals with Trichophyton rubrum. As to the kind of experiment: Antifungal activity against Trichophyton rubrum. An outline of the steps:
as §3

In the next assay the test system is Cryptococcus neoformans. As to the kind of experiment: Antifungal activity against Cryptococcus neoformans after 72 hrs. An outline of the steps: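 Cryptococcus neoformans was tested by NCCLS serial dilution in MOPS-buffered (0.165 M) RPMI 1640 at 35 °C. Compounds were dissolved in DMSO and diluted in medium. The MIC was read at 72 h as the lowest concentration giving turbidity inhibition of ≥80% relative to the growth control.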

Assay [2] relates to Candida albicans. Kind of assay: Antifungal activity against fluconazole-resistant Candida albicans 01010 after 24 hrs. An outline of the steps: (§4)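 Broth serial dilution MIC per NCCLS in 96-well format; medium RPMI 1640 buffered with 0.165 M MOPS; compounds dissolved in DMSO and serially diluted in medium; clinical C. albicans isolates incubated at 35 °C, read at 24 h; MIC = lowest concentration giving turbidity […] inhibition relative to growth control; fluconazole and I-6 as control drugs.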

For the next assay, the system named is Aspergillus fumigatus. Kind of assay: Antifungal activity against Aspergillus fumigatus. An outline of the steps:
as §1

Assay [3] has as its system Candida albicans. As to the kind of experiment: Antifungal activity against fluconazole-resistant Candida albicans 0511655 after 24 hrs. An outline of the steps: as §4
Assay [4] deals with Candida albicans. Kind of assay: Antifungal activity against fluconazole-resistant Candida albicans 25 after 24 hrs. An outline of the steps: as §4
In assay [5] the test system is Candida albicans. Kind of assay: Antifungal activity against fluconazole-resistant Candida albicans 18 after 24 hrs. An outline of the steps:
as §4

Converted amounts (≈) assume the structure as drawn.

By MIC is commonly meant the lowest concentration that inhibits growth of the organism.

Regarding `CCCCCCCCNC1CCc2cc(OC)ccc2C1` (stereo not drawn), the MIC in the assay on Fonsecaea compacta came out at 8 µM (≈ 2.32 µg/mL); against Candida albicans [1], 0.0625 µM (≈ 0.0181 µg/mL); against Candida parapsilosis, 16 µM (≈ 4.63 µg/mL); in the assay on Microsporum, 8 µM (≈ 2.32 µg/mL); in the assay on Trichophyton rubrum, 8 µM (≈ 2.32 µg/mL); in the assay on Cryptococcus neoformans, 16 µM (≈ 4.63 µg/mL). Moreover, the MIC in the assay on Candida albicans [2] is 16 µM (≈ 4.63 µg/mL); against Aspergillus fumigatus it was greater than 64 µM; in the assay with Candida albicans [3], 8 µM (≈ 2.32 µg/mL); in the assay on Candida albicans [4] it was 8 µM (≈ 2.32 µg/mL); in the assay with Candida albicans [5], 8 µM (≈ 2.32 µg/mL).

`CCCCCCCCNC1CCc2cc(O)ccc2C1` (stereo not drawn): the MIC stood at 2 µM (≈ 0.551 µg/mL) against Fonsecaea compacta; 0.0625 µM (≈ 0.0172 µg/mL) against Candida albicans [1]; 16 µM (≈ 4.41 µg/mL) in the assay on Candida parapsilosis; 16 µM (≈ 4.41 µg/mL) against Microsporum; 4 µM (≈ 1.1 µg/mL) in the assay on Trichophyton rubrum; 8 µM (≈ 2.2 µg/mL) with Cryptococcus neoformans. The MIC in the assay on Candida albicans [2] was 4 µM (≈ 1.1 µg/mL); in the assay on Aspergillus fumigatus it was greater than 64 µM; with Candida albicans [3], 4 µM (≈ 1.1 µg/mL); with Candida albicans [4], 2 µM (≈ 0.551 µg/mL); against Candida albicans [5] it was 4 µM (≈ 1.1 µg/mL).

Consider `OC(Cn1cncn1)(Cn1cncn1)c1ccc(F)cc1F` [FLUCONAZOLE], for which the MIC in the assay on Fonsecaea compacta came to 16 µM (≈ 4.9 µg/mL); with Candida albicans [1] it was 8 µM (≈ 2.45 µg/mL); against Candida parapsilosis, 0.5 µM (≈ 0.153 µg/mL); against Microsporum it was 16 µM (≈ 4.9 µg/mL); against Trichophyton rubrum it was 1 µM (≈ 0.306 µg/mL); in the assay on Cryptococcus neoformans, 2 µM (≈ 0.613 µg/mL). For the same molecule, the MIC against Candida albicans [2], against Aspergillus fumigatus, in the assay on Candida albicans [3], with Candida albicans [4] and in the assay on Candida albicans [5] was greater than 64 µM throughout.

These data come from ChEMBL document CHEMBL1137547, “Synthesis and antifungal activities of novel 2-aminotetralin derivatives” (2007).
